Data: ChEMBL document CHEMBL3758131, “Towards new 5-HT7 antagonists among arylsulfonamide derivatives of (aryloxy)ethyl-alkyl amines: Multiobjective based design, synthesis, and antidepressant and anxiolytic properties” (Eur J Med Chem, 2016)

Tests used:
Mus musculus [1] = assay: Antidepressant activity in C57BL/6J mouse assessed as average force at 10 mg/kg, ip measured over 6 mins by tail suspension test (reference value: 0.281 +/- 0.018 to 0.359 +/- 0.027 N); type: functional
Mus musculus [2] = assay: Antidepressant activity in C57BL/6J mouse assessed as number of events at […] mg/kg, ip measured over 6 mins by tail suspension test (reference value: 1325.1 +/- 77.8 to 1773.4 +/- 109.9); type: functional
Mus musculus [3] = assay: Antidepressant activity in C57BL/6J mouse assessed as number of events at […], ip measured over 6 mins by tail suspension test (reference value: 1325.1 +/- 77.8 to 1773.4 +/- 109.9); type: functional
Mus musculus [4] = assay: Antidepressant activity in C57BL/6J mouse assessed as number of events at 5 mg/kg, ip measured over 6 mins by tail suspension test (reference value: 1325.1 +/- 77.8 to 1773.4 +/- 109.9); type: functional
Mus musculus [5] = assay: Antidepressant activity in C57BL/6J mouse assessed as number of events at 10 mg/kg, ip measured over 6 mins by tail suspension test (reference value: 1325.1 +/- 77.8 to 1773.4 +/- 109.9); type: functional
Mus musculus [6] = assay: Antidepressant activity in C57BL/6J mouse assessed as immobility time at […] mg/kg, ip measured over 6 mins by tail suspension test (reference value: 160.7 +/- 12 to 170.6 +/- 9 sec); type: functional
Mus musculus [7] = assay: Antidepressant activity in C57BL/6J mouse assessed as immobility time at […], ip measured over 6 mins by tail suspension test (reference value: 160.7 +/- 12 to 170.6 +/- 9 sec); type: functional
Mus musculus [8] = assay: Antidepressant activity in C57BL/6J mouse assessed as immobility time at 5 mg/kg, ip measured over 6 mins by tail suspension test (reference value: 160.7 +/- 12 to 170.6 +/- 9 sec); type: functional
Mus musculus [9] = assay: Antidepressant activity in C57BL/6J mouse assessed as immobility time at 10 mg/kg, ip measured over 6 mins by tail suspension test (reference value: 160.7 +/- 12 to 170.6 +/- 9 sec); type: functional
Mus musculus [10] = assay: Antidepressant activity in albino Swiss mouse assessed as decrease in immobility time at 10 mg/kg, ip by forced swim test; type: functional
Mus musculus [11] = assay: Toxicity in ip dosed albino Swiss mouse assessed as effect on spontaneous locomotory activity at MED measured over 2 to 6 mins; type: organism-based; conditions: in vivo
How it was run: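 Male Albino Swiss mice (22–28 g) received drug i.p. 60 min before testing, in 1% aqueous Tween 80 or distilled water. Each mouse was habituated alone in a plastic cage for 30 min, then ambulation was counted from 2 to 6 min. Groups of 6–10 animals, each used once.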

Mus musculus [12] = assay: Antidepressant activity in ip dosed C57BL/6J mouse assessed as reduction in immobility time of mouse by tail suspension test; type: functional; conditions: read-out: MED
Rattus norvegicus = assay: Antidepressant activity in ip dosed Wistar rat assessed as reduction in immobility time of rat by forced swim test; type: functional; conditions: read-out: MED
How it was run: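 Male Wistar rats (220-250 g), ip injection 30 min before test. Day 1: 15-min pre-swim in a cylinder with 15 cm of water at 25 °C, then drying under a lamp. Next day: total immobility recorded over the whole 5-min test, with fresh water for each rat.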

Mus musculus [13] = assay: Anxiolytic activity in ip dosed albino Swiss mouse assessed as increase in number of shocks accepted measured over 1 min, 15 secs by four plates test; type: functional; conditions: read-out: MED
How it was run: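 Male Albino Swiss mice, ip injection 60 min before test. Four-plate cage; after 15 s of habituation, each plate-to-plate crossing during a 1-min session is punished with a 0.8 mA, 0.5 s foot shock, followed by a 3-s shock-free interval. Number of shocks accepted is counted.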

Mus musculus [14] = assay: Toxicity in ip dosed C57BL/6J mouse assessed as effect on spontaneous locomotory activity at MED measured over 6 mins; type: organism-based; conditions: in vivo, 0.1 h
How it was run: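 Mice habituated 30 min in individual cages, then ambulation counted over a period matching each behavioural test: 6 min for the tail suspension test and 1 min 15 s for the four-plate test. Compounds given ip at the active doses.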

Mus musculus [15] = assay: Toxicity in ip dosed C57BL/6J mouse assessed as effect on spontaneous locomotory activity at MED measured over 1 min 15 secs; type: organism-based; conditions: in vivo
Mus musculus [16] = assay: Antidepressant activity in C57BL/6J mouse assessed as average force at […] mg/kg, ip measured over 6 mins by tail suspension test (reference value: 0.281 +/- 0.018 to 0.359 +/- 0.027 N); type: functional
Mus musculus [17] = assay: Antidepressant activity in C57BL/6J mouse assessed as average force at […], ip measured over 6 mins by tail suspension test (reference value: 0.281 +/- 0.018 to 0.359 +/- 0.027 N); type: functional
Mus musculus [18] = assay: Antidepressant activity in C57BL/6J mouse assessed as average force at 5 mg/kg, ip measured over 6 mins by tail suspension test (reference value: 0.281 +/- 0.018 to 0.359 +/- 0.027 N); type: functional

CC1CCN(CC[C@H]2CCCN2S(=O)(=O)c2cccc(O)c2)CC1
Activity (Mus musculus [1]): 0.311 N
Activity (Mus musculus [2]): 1764.8
Activity (Mus musculus [3]): 1467.1
Activity (Mus musculus [4]): 1604.7
Activity (Mus musculus [5]): 1600.1
Time (Mus musculus [6]): 139.5 s
Time (Mus musculus [7]): 151 s
Time (Mus musculus [8]): 170.6 s
Time (Mus musculus [9]): 186.1 s
inhibition in vivo at 10 mg/kg (Mus musculus [10]): 31%
Activity (Mus musculus [11]): Non-toxic
minimal effective dose (Mus musculus [12]): 2.5 mg/kg
minimal effective dose (Rattus norvegicus): 1.25 mg/kg
minimal effective dose (Mus musculus [13]): 1 mg/kg
Activity (Mus musculus [14]): Non-toxic
Activity (Mus musculus [15]): Non-toxic
Activity (Mus musculus [16]): 0.396 N
Activity (Mus musculus [17]): 0.449 N
Activity (Mus musculus [18]): 0.363 N
